This note sets out measurements from ChEMBL document CHEMBL1759898, “Synthesis of 5-arylated N-arylthiazole-2-amines as potential skeletal muscle cell differentiation promoters” (Bioorg Med Chem Lett, 2011).

Activity calls are given as the source filed them. The calls are words filed in the database; no cut-off is given here.

Holding throughout (format): functional, cell-based
The subject of test [1] is C2C12. Briefly: Induction of cell differentiation in mouse C2C12 cells assessed as myotube formation at 5 uM. In a few lines:
(§1)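 C2C12 myoblasts grown 2 days in growth medium to about 70% confluence, then differentiation induced by serum reduction in differentiation medium containing compound at 5 µM final (from 20 mM DMSO stock). Controls received equal DMSO. Incubation at 37 °C for 7 days, medium changed at days 3 and 5. Myotube morphology was photographed under the microscope at 3, 5 and 7 days. Duplicates, four controls.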

Test [2] concerns C2C12. Briefly: Induction of cell differentiation in mouse C2C12 cells assessed as myotube formation at 5 uM after 3 days. In a few lines:
as §1

Test [3] deals with C2C12. Briefly: Induction of cell differentiation in mouse C2C12 cells assessed as myotube formation at 5 uM after 7 days. The essentials: as §1
The test system of test [4] is C2C12. Briefly: Induction of cell differentiation in mouse C2C12 cells assessed as myotube formation at 5 uM after 5 days. In a few lines:
as §1

Regarding `Fc1ccc(-c2cnc(N(Cc3ccccc3)c3ccccc3)s2)cc1`, in test [1], the result was Active.

For the molecule `O=[N+]([O-])c1cccc(-c2cnc(N(Cc3ccccc3)c3ccccc3)s2)c1`, the outcome in test [1] was Active.

Take `O=[N+]([O-])c1ccc(-c2cnc(N(Cc3ccccc3)c3ccccc3)s2)cc1`: in test [1], the outcome was inactive.

Take `c1ccc(CN(c2ccccc2)c2ncc(-c3cccs3)s2)cc1`: the outcome in test [2], in test [1], in test [3] and in test [4] was Active.

Take `Cc1ccc(-c2cnc(N(Cc3ccccc3)c3ccccc3)s2)cc1`: in test [1], the result was inactive.

For `CCOC(=O)c1ccc(-c2cnc(N(Cc3ccccc3)c3ccccc3)s2)cc1`, the result in test [1] was Active.

For the molecule `c1ccc(CN(c2ccccc2)c2ncc(-c3ccccc3)s2)cc1`, the outcome in test [1] was Active.

As for `Fc1ncccc1-c1cnc(N(Cc2ccccc2)c2ccccc2)s1`, the outcome in test [1] was Active.

For `Cc1ccccc1-c1cnc(N(Cc2ccccc2)c2ccccc2)s1`, the outcome in test [1] was inactive.
